Published values of several laboratories.
HTR2C: 5-hydroxytryptamine receptor 2C (HTR2C, Homo sapiens, UniProt P28335)
HLA class I histocompatibility antigen, B alpha chain: HLA class I histocompatibility antigen, B alpha chain (Homo sapiens, UniProt P01889)
HTR2B: 5-hydroxytryptamine receptor 2B (HTR2B, Homo sapiens, UniProt P41595)

O=[N+]([O-])c1ccc(O)c([N+](=O)[O-])c1  Kd (Casein kinase I isoform delta (CSNK1D, Homo sapiens, UniProt P48730); binding; SPR): > 50 µM
COc1cc(CCNC(c2ccccc2O)C2CC2)c(OC)cc1C#N (centres unmarked)  EC50 (HTR2C; calcium signal; agonist): > 10 µM
CC[C@H](C)[C@H](NC(=O)[C@@H](NC(=O)[C@H](CCCCN)NC(=O)[C@H](Cc1c[nH]cn1)NC(=O)[C@H](Cc1ccc(O)cc1)NC(=O)[C@H](CCSC)NC(=O)[C@@H](N)CCCNC(=N)N)C(C)C)C(=O)N[C@H](C(=O)N[C@@H](Cc1ccccc1)C(=O)O)[C@@H](C)O  IC50 (HLA class I histocompatibility antigen, B alpha chain; cell-free assay): 1.75 µM
COc1cc2c3c(c1OC)-c1c(cccc1OC)CC3N(C)CC2 (racemic)  Ki (HTR2B; ligand displacement; radioligand): 0.596 µM
COc1cc(CCNC2CCCc3cccc(O)c32)c(OC)cc1C#N (centres unmarked)  EC50 (HTR2C; G protein activation; agonist; BRET): 5.9 µM
CC[C@H](C)[C@H](NC(=O)[C@@H](N)CCCNC(=N)N)C(=O)N[C@@H](Cc1ccc(O)cc1)C(=O)NCC(=O)N1CCC[C@H]1C(=O)N1CCC[C@H]1C(=O)N[C@@H](Cc1c[nH]cn1)C(=O)N[C@@H](CCC(N)=O)C(=O)N[C@@H](Cc1ccccc1)C(=O)O  IC50 (HLA class I histocompatibility antigen, B alpha chain; cell-free assay): 2.3 µM
CC(C)C[C@H](NC(=O)[C@H](CC(C)C)NC(=O)[C@@H]1CCCN1C(=O)[C@H](C)NC(=O)[C@@H](NC(=O)[C@H](C)N)C(C)C)C(=O)N[C@@H](Cc1c[nH]cn1)C(=O)N[C@@H](CO)C(=O)N[C@H](C(=O)O)[C@@H](C)OP(=O)(O)O  Kd (Serine/threonine-protein kinase PLK1, polo-box (PLK1, Homo sapiens, UniProt P53350); binding; MST; pH 8): 0.0463 µM
CC[C@H](C)[C@H](NC(=O)[C@H](Cc1ccccc1)NC(=O)[C@@H]1CCCN1C(=O)CNC(=O)[C@H](Cc1ccc(O)cc1)NC(=O)[C@H](CCSC)NC(=O)[C@@H](N)CCCNC(=N)N)C(=O)N[C@@H](Cc1c[nH]cn1)C(=O)N[C@@H](Cc1ccccc1)C(=O)O  IC50 (HLA class I histocompatibility antigen, B alpha chain; cell-free assay): 31.4 µM
O=C(O)CC(O)(CC(=O)O)C(=O)O  Ki (Tyrosine-protein phosphatase non-receptor type 5 (PTPN5, Homo sapiens, UniProt P54829); enzyme activity; inhibitor): 4100 µM
COc1cc2c(cc1OC)-c1c(OC)c(OC)cc3c1[C@H](C2)N(C)CC3  Ki (HTR2B; ligand displacement; radioligand): 0.216 µM
Nc1ncnc2c1ncn2[C@@H]1O[C@H](C[C@@H](N)CC[C@H](N)C(=O)O)[C@@H](O)[C@H]1O  IC50 (mRNA cap guanine-N(7) methyltransferase (RNMT, Homo sapiens, UniProt O43148); enzyme activity; inhibitor): 9.02 µM
CC(C)CC[C@@H](O)[C@@H](C)[C@H]1CC[C@H]2[C@@H]3CC=C4C[C@@H](O)CC[C@]4(C)[C@H]3CC[C@]12C  Kd (Cholesterol side-chain cleavage enzyme, mitochondrial (CYP11A1, Homo sapiens, UniProt P05108); binding): 0.163 µM
COc1cc2c(cc1OC)CN(CCc1ccc(NC(=O)c3cccc4c(=O)c5cccc(OC)c5[nH]c34)cc1)CC2  Ki (HTR2B; cell-free assay): 0.222 µM
CC(C)C[C@H](NC(=O)[C@@H]1CCCN1C(=O)[C@H](Cc1c[nH]c2ccccc12)NC(=O)[C@H](CC(=O)O)NC(=O)[C@H](Cc1ccc(O)cc1)NC(=O)[C@@H](NC(=O)[C@@H](N)Cc1ccc(O)cc1)C(C)C)C(=O)N[C@H](C(=O)N[C@@H](Cc1ccccc1)C(=O)O)[C@@H](C)O  IC50 (HLA class I histocompatibility antigen, B alpha chain; cell-free assay): 24.2 µM
COc1cc(C(F)(F)F)c(OC)cc1C1CCCNC1 (centres unmarked)  EC50 (HTR2B; G protein activation; agonist; BRET): 0.12 µM
CC[C@H](C)[C@H](NC(=O)[C@@H](N)CCSC)C(=O)N[C@@H](Cc1ccccc1)C(=O)N[C@@H](CC(=O)O)C(=O)N[C@@H](CCCCN)C(=O)N1CCC[C@H]1C(=O)N[C@H](C(=O)N[C@@H](Cc1ccc(O)cc1)C(=O)N[C@@H](Cc1ccccc1)C(=O)O)C(C)C  IC50 (HLA class I histocompatibility antigen, B alpha chain; cell-free assay): 36 µM
CCCC(NCCc1cc(OC)c(C#N)cc1OC)c1ccccc1O (centres unmarked)  EC50 (HTR2C; calcium signal; agonist): 7.9 µM
